Compound activity deposited in PubChem by several laboratories.
This is one part of a sample in which hits are shown more often than they occur.
MDM2 E3 inh: Mdm2 E3 ligase (human) inhibition | Q00987 | cell-based MDM2 ubiquitination luciferase reporter, 2 h; 0 = plate control, 100 = twice control, blank-subtracted | signal enhancement, % at 5 µM | 0.11% of 210,000 active;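 active = signal enhancement of 30% or more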;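 note: luminescence tracks abundance of the self-degrading MDM2-luciferase fusion protein; higher signal means inhibition of MDM2 E3 ligase activity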
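System: stable MDM2–luciferase fusion reporter cells / Input: 2000 cells seeded into each well / Schedule: 4 h settle plus 2 h compound, 37 °C / Compound: single-point 5 µM / Buffer or medium: cells held in DMEM / Benchmarks: control and blank well means / Evaluation: percent signal gain over controls, blank-subtracted / Measured by: luciferase luminescence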
S1P4 ag: agonists of human S1P4 receptor; O95977; S1P4-expressing cell line, agonist reporter assay; activation, % at 4.98 µM; 0.35% of 220,000 active; in the data active = activation above about 11%;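 note: 0% = DMSO vehicle and 100% = reference agonist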
L major viab: inhibitors of Leishmania major promastigote growth. Leishmania major promastigotes, resazurin fluorescence viability. inhibition, % at 10 µM. 9% of 200,000 active; in the data active = inhibition above about 50%;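 note: promastigotes grown with compound for 44 hours at 28 °C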
S1P3 antagonist: blocks the human S1P3 receptor | CHO S1P3 NFAT-BLA reporter, FRET fluorescence, antagonist mode | inhibition, % at 4.98 µM | Q99500 | 0.27% of 170,000 active;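 active = inhibition above the plate cutoff, the mean inhibition of test wells on that plate plus 3 SD, cut at about 28% in these data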;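 note: cells challenged with S1P at its EC80 of 0.8 µM; blue over green emission ratio from cleaved BLA substrate after 4 h stimulation; 0% = S1P-stimulated wells and 100% = unstimulated DMSO-only wells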
Target sequence (Q99500 whole entry, looked up): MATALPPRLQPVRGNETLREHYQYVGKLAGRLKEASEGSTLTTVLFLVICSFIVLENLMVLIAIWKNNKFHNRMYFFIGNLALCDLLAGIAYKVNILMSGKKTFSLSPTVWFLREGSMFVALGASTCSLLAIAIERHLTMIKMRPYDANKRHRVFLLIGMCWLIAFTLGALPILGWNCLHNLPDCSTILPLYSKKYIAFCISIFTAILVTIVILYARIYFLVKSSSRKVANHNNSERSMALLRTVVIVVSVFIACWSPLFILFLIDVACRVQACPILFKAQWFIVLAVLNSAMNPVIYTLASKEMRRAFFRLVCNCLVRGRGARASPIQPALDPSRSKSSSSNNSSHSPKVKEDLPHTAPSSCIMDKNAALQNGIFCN
S1P4 antag: blocks the human S1P4 receptor | S1P4-expressing cells, antagonist mode, reporter read-out | inhibition, % at 4.98 µM | 0.26% of 220,000 active; in the data active = inhibition above about 29%;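 note: 0% = wells stimulated with agonist and 100% = vehicle wells without agonist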
S1P4 agonist cf: human S1P4 agonism, confirmation. shares compounds with S1P4 ag. S1P4 agonist cell-based reporter assay. activation, % at 4.98 µM. 7% of 740 active. AID 1523; in the data active = activation above about 12%;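 note: 0% = vehicle and 100% = full reference agonist response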
S1P1 agonist: activates human S1P1, counter-screen for S1P4 agonists. shares compounds with S1P4 ag. S1P1 agonist cell-based assay, activation. activation, % at 4.98 µM. 4% of 740 active; in the data active = activation above about 21%;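 note: 0% = vehicle wells and 100% = reference agonist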
Active calls of the source: *; nt = not tested or not shown.

SMILES | MDM2 E3 inh | S1P4 ag | L major viab | S1P3 antagonist | S1P4 antag | S1P4 agonist cf | S1P1 agonist
Cc1ccc(NC(=O)NC(=O)CSc2nnc(-c3ccc(Cl)cc3Cl)n2N)c(C)c1 | -4 | 1 | -4 | 3 | -7 | nt | nt
Cc1c(NC(=O)CN2CCN(c3ccc(F)cc3)CC2)c(=O)n(-c2ccccc2)n1C | -4 | 1 | -8 | -15 | -16 | nt | nt
COc1cc(CC(=O)Nc2cccc(SC)c2)cc(OC)c1OC | -18 | 45* | 16 | 0 | -11 | -1 | -3
C=CCn1c(=O)c(C#N)cc2c(=O)n3ccccc3nc21 | -9 | 11* | 21 | -13 | -15 | 12* | 31*
CCOCCCn1c(=NC(C)=O)c(C#N)cc2c(=O)n3cccc(C)c3nc21 | -12 | 12* | nt | -14 | -9 | 2 | 28*
CC(=O)c1cccc(NC(=O)/C(=C\c2cccnc2)NC(=O)c2ccco2)c1 | -11 | -1 | -4 | -12 | -32 | nt | nt
CCNCCOC(c1ccccc1)c1ccccc1 | nt | 3 | 6 | nt | 0 | nt | nt
CCCCn1c(SCC(=O)Nc2cccc(OC)c2)nc2ccc(N3CCOCC3)cc2c1=O | -2 | 14* | 5 | nt | -13 | -2 | -1
CCOc1cc(N2CCOCC2)c(OCC)cc1NC(=O)c1ccc(C)cc1 | -6 | 155* | 10 | -3 | -6 | -2 | 0
CC(=O)C1C(c2ccc(F)c(F)c2)NC(=O)NC1(O)C(F)(F)F (configuration not stated) | -7 | 2 | -3 | -15 | -21 | nt | nt
CCN(CC)S(=O)(=O)c1cccc(-c2n[nH]c(=S)n2CC(C)C)c1 | nt | 1 | 0 | -1 | -9 | nt | nt
CN(C)S(=O)(=O)c1ccc(Cl)c(NC(=O)COC(=O)C2CSC3(C)CCC(=O)N23)c1 (configuration not stated) | 0 | 0 | -4 | -2 | -8 | nt | nt
CC(C)n1nc(C(=O)N2CCN(S(=O)(=O)c3cccs3)CC2)c2ccccc2c1=O | -9 | 0 | nt | 5 | -5 | nt | nt
O=C(CSc1ccc(F)cc1)NCCSc1ccccc1 | -29 | 11* | 1 | 15 | -7 | -2 | -3
N#CCC(CNc1ncc(C(F)(F)F)cc1Cl)OC(=O)c1cccc(C(F)(F)F)c1 (configuration not stated) | -29 | 16* | -6 | nt | 1 | -2 | 5
COc1cccc(Nc2nc(-c3sc(NC(=O)c4ccco4)nc3C)cs2)c1 | -19 | 29* | 35 | nt | -7 | -3 | -4
COc1ccc(-c2nnc(SCc3nnc(-c4cccs4)o3)n2CC2CCCO2)cc1 (configuration not stated) | nt | 57* | -3 | -12 | -11 | -1 | 5
O=C(CSc1ccc(-c2cccs2)nn1)Nc1ccccc1 | 12 | 35* | 0 | 2 | -28 | 0 | -5
O=C(NCCN1CCOCC1)c1cn(CCc2ccccc2)nn1 | -1 | -1 | -3 | -20 | -14 | nt | nt
CCOc1ccccc1N=c1oc2cc(O)ccc2cc1C(=O)NCC1CCCO1 (configuration not stated) | -24 | 61* | 21 | nt | -52 | 5 | -1
CC(C)n1c(=NC(=O)c2ccco2)c(C#N)cc2c(=O)n3ccccc3cc21 | -11 | 12* | 5 | -33 | -30 | 0 | 9
CC1(C(=O)OCC(=O)Nc2ccc3ccccc3c2)CC1(Cl)Cl (configuration not stated) | -7 | 0 | 10 | 0 | -12 | nt | nt
COc1cccc(CNc2cccc(C(F)(F)F)c2)c1O | -9 | 17* | 7 | -17 | 6 | -2 | -4
Cn1c(=O)c([N+](=O)[O-])c(NCC(O)c2ccccc2)c2ccccc21 (configuration not stated) | -16 | -5 | 5 | -6 | 6 | nt | nt
CCOC(=O)CC1C(=O)NCCN1S(=O)(=O)c1ccc(Br)cc1 (configuration not stated) | -12 | 11* | -2 | -18 | -2 | 0 | 4
SMILES | MDM2 E3 inh | S1P4 ag | L major viab | S1P3 antagonist | S1P4 antag | S1P4 agonist cf | S1P1 agonist
CCCCNC(=O)CCC(=O)Nc1ccc2nc(N3CCCCC3)cc(C)c2c1 | -1 | -1 | 7 | -7 | -18 | nt | nt
COc1ccc(-c2noc(CSc3nc4sc(C)c(C)c4c(=O)n3-c3ccccc3)n2)cc1 | 8 | 21* | -4 | -2 | -11 | 0 | -1
NS(=O)(=O)c1ccc(CCNC(=O)CCCC2=NS(=O)(=O)c3ccccc3N2)cc1 | 9 | 17* | 0 | -34 | -5 | -1 | -2
O=C(NNc1c2ccccc2nc2ccccc12)C12CC3CC(CC(C3)C1)C2 | -1 | 13* | nt | 6 | -15 | -2 | -3
O=C(Cn1cncn1)NCc1ccc(Cl)cc1 | 6 | 13* | -7 | -1 | -11 | -2 | -6
O=C(NCc1nc2ccccc2[nH]1)C1=C[C@H](c2csc3ccccc23)C[C@H](OCc2ccc(CO)cc2)O1 | -5 | nt | nt | nt | nt | nt | nt
